The text below walks through data of paper PMC9845116 (Saudi Pharmaceutical Journal : SPJ, 2022).

The structures appear in SMILES notation. Read-outs that look alike come from different tables or passages of the source.

What all share (type): cell-based
One data set relates to A549. Description: MTT cell viability assay, A549.
A further data set concerns Hela. Description: MTT cell viability assay, Hela. To be noted: for IC50: 48 h.
A further data set concerns HepG2. The data set is described as follows: MTT cell viability assay, HepG2.
For the next data set, the system named is MCF-7. Description: MTT cell viability assay, MCF-7. Background: Tetrazolium assays rely on reduction of a dye to a coloured formazan, in cell work by metabolically active cells.
Data set [1] has as its system human liver cell line L-O2. The data set is described as follows: Cytotoxic activity on human liver cells. The method in brief:
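L-02 cells were grown in DMEM with 10 % FBS and 1 % penicillin–streptomycin at 37 °C, 5 % CO2, then seeded at 2 × 10^4 cells per well in 96-well plates. Test compounds were made as 20 mM DMSO stocks and applied at various concentrations for 48 h. MTT (5 mg/mL stock in PBS) was added for 4 h at 37 °C in the dark. Formazan was dissolved in DMSO and read at 490 nm; triplicate experiments.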

Data set [2] relates to Hela cells. Description: Colony formation assay, Hela. To be noted: 0.5 mM (so in the source), vs 5-Fu 5 μM. The gist of the method:
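HeLa cells were seeded at 1500 per well in six-well plates and grown 48 h in regular medium. Cells were exposed to test compound or 5-Fu (positive control) at indicated concentrations for 7 days. They were then PBS-washed, fixed with paraformaldehyde 30 min, stained with crystal violet 30 min, and photographed. Clone formation rate was quantified; mean ± SD of three separate experiments.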

The next data set has as its system MCF-7 cells. Description: Colony formation assay, MCF-7. To be noted: 0.5 mM (so in the source), vs 5-Fu 5 μM. The gist of the method:
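MCF-7 cells grown in DMEM with 10 % FBS and 1 % penicillin–streptomycin at 37 °C, 5 % CO2. Seeded at 1500 cells/well in six-well plates, grown 48 h, then exposed to test compound or 5-Fu for 7 days. Washed with PBS, fixed with paraformaldehyde for 30 min, stained with crystal violet for 30 min, photographed. Clone formation rate quantified; mean ± SD of three separate experiments.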

Data set [3] relates to Hela cells. Description: Annexin V-FITC/PI apoptosis assay. To be noted: 24 h (control 14.06 %).
Data set [4] concerns Hela cells. Description: Hoechst 33,258 staining assay. Conditions: increasing concentration 0.5-4 μM, 24 h. The gist of the method: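 HeLa cells seeded at 1 × 10^4/well in twelve-well plates and grown 24 h in regular medium. Treated 24 h with test compound (0, 0.5, 1, 2, 4 μM) or 5-Fu (5.0 μM). Washed twice with PBS, stained with Hoechst 33,258 for 30 min in the incubator, washed, then imaged by fluorescence microscopy for apoptotic nuclear and cell morphology.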

As to `COc1cc(OC)c(C(=O)/C=C/c2ccc(Br)cn2)c(OC)c1` [B3, (E)-3-(5-bromopyridin-2-yl)-1-(2,4,6-trimethoxyphenyl)prop-2-en-1-one], the concentration for half-maximal inhibition (IC50) in the data set on A549 (Homo sapiens, A549, 48 h, read-out: IC50(μM) A549) stood at 5.19 ± 0.23 µM; in the data set with Hela (Homo sapiens, HeLa, read-out: IC50(μM) Hela, MTT, 48 h, Hela), 3.2 µM; in the data set on Hela (read-out: IC50(μM) Hela, MTT, Hela), 3.2 ± 0.21 µM; with HepG2 (Homo sapiens, HepG2, 48 h, read-out: IC50(μM) HepG2), 5.81 ± 0.37 µM; in the data set with MCF-7 (Homo sapiens, MCF7, 48 h, read-out: IC50(μM) MCF-7, MTT, 48 h, MCF-7) it was 3.85 µM; in the data set on MCF-7 (read-out: IC50(μM) MCF-7, MTT, 48 h, MCF-7), 3.85 ± 0.28 µM. The “inhibitory effect on cell viability over time, A549” value in the data set with A549 (MTT at 24 h, 48 h and 72 h) was “excellent inhibitory effect”. Besides, the “fold potency than 5-fluorocrail, Hela” value in the data set with Hela (Hela cells, vs 5-Fu) was “over 10 fold”. In the data set with Hela (MTT at 24 h, 48 h and 72 h), the “inhibitory effect on cell viability over time, Hela” value is “excellent inhibitory effect”. Besides, the “inhibitory effect on cell viability over time, HepG2” value in the data set on HepG2 (MTT at 24 h, 48 h and 72 h) is recorded as “excellent inhibitory effect”. Besides, the “fold potency than 5-fluorocrail, MCF-7” value in the data set on MCF-7 (MCF-7 cells, vs 5-Fu) is listed as “over 10 fold”. Further, the “inhibitory effect on cell viability over time, MCF-7” value in the data set with MCF-7 (MTT at 24 h, 48 h and 72 h) is recorded as “excellent inhibitory effect”. Also, the “toxicity on normal cells” value in [1] is “low toxicity to normal cells”. The “colony formation, Hela” value in the data set with Hela cells [2] is given as “slightly better than the positive control”. Further, in the data set on MCF-7 cells, the “colony formation, MCF-7” value was “slightly better than the positive control”. Further, the apoptosis index in the data set on Hela cells [3] (0.5 μM) was determined as 16.78%; in the data set on Hela cells [3] (1 μM) it was 26.41%; with Hela cells [3] (2 μM) it was 30.95%; with Hela cells [3] (4 μM), 39.8%. In addition, in the data set with Hela cells [4], the “morphological changes of Hela cells” value was “cells shrinkage, nuclear division and formation of apoptotic bodies”.

As a reminder, the IC50 is the concentration that gives 50% inhibition.
